In ChEMBL document CHEMBL1123213, “Neuroleptic activity of chiral trans-hexahydro-gamma-carbolines” (J Med Chem, 1986):

Key:
[1] = target: Dopamine receptor; experiment: Inhibition of [3H]spiroperidol (0.5 nM) binding to dopamine receptor from rat striatal membrane.
[2] = organism: Rattus norvegicus; experiment: Compound was tested for the antagonistic activity against amphetamine-induced stereotypy in rat.; type: functional
Outline: (§1)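 Rats housed singly in covered compartments, briefly acclimated, then dosed sc in groups of five at doses spaced 0.5 log unit (1, 3.2, 10, 32 mg/kg). d-Amphetamine sulfate 5 mg/kg ip given 1, 5 and 24 h later. Behaviour scored on a six-point scale 1 h after each challenge. ED50 by linear regression or by inspection; no fiducial limits.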

[3] = tested on: Rattus norvegicus; experiment: Compound was tested for the antagonistic activity against amphetamine-induced stereotypy in rats; (5 mg/kg administered ip 24 hr after the test compound).; type: functional; outline: as §1
[4] = tested on: Rattus norvegicus; experiment: Antagonistic activity against amphetamine-induced stereotypy in rats; (5 mg/kg administered ip 1 hr after the test compound).; type: functional; outline: as §1
[5] = tested on: Rattus norvegicus; experiment: Compound was tested for the antagonistic activity against amphetamine-induced stereotypy in rats; (5 mg/kg administered ip 5 hr after the test compound).; type: functional; outline: as §1
[6] = tested on: Dopamine receptor; experiment: Compound was tested for inhibition of [3H]spiroperidol (0.5 nM) binding to dopamine receptor from rat striatal membrane; Insoluble
[7] = tested on: Rattus norvegicus; experiment: Compound was tested for the antagonistic activity against amphetamine-induced stereotypy in rats; (5 mg/kg administered ip 5 hr after the test compound); type: functional; outline: as §1
[8] = tested on: Rattus norvegicus; experiment: Compound was tested for the antagonistic activity against amphetamine-induced stereotypy in rats; (5 mg/kg administered ip 24 hr after the test compound); type: functional; outline: as §1
[9] = tested on: Mus musculus; experiment: Compound was tested for the anticholinergic activity against tetrabenazine-treated mice; activity expressed as the pupil size at the dose of 32 mg/kg sc; type: functional; settings: route subcutaneous
[10] = tested on: Mus musculus; experiment: Compound was tested for the anticholinergic activity against tetrabenazine-treated mice; activity expressed as the pupil size at the dose of 1 mg/kg sc; settings: route subcutaneous
[11] = tested on: Mus musculus; experiment: Compound was tested for the anticholinergic activity against tetrabenazine-treated mice; activity expressed as the pupil size at the dose of 10 mg/kg sc; type: functional; settings: route subcutaneous
Outline: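 Mice in groups of five dosed sc, then given tetrabenazine 32 mg/kg ip 1 h later. Pupils measured 30 min afterward under a binocular microscope, with reticle readings converted to mm. Reported as mean ± SD pupil size. Vehicle-pretreated tetrabenazine groups served as controls.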

[12] = tested on: Mus musculus; experiment: Compound was tested for the anticholinergic activity against tetrabenazine-treated mice; activity expressed as the pupil size at the dose of 100 mg/kg sc; type: functional; settings: route subcutaneous
Outline: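 Groups of five mice dosed sc with test compound, then 1 h later tetrabenazine 32 mg/kg ip. After 30 min, pupil size measured with a binocular microscope; reticle readings converted to mm. Reported as mean ± SD pupil size (mm). Vehicle-pretreated tetrabenazine control groups of five run alongside.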

[13] = tested on: Rattus norvegicus; experiment: Compound was tested for the antagonistic activity against amphetamine-induced stereotypy in rats; (5 mg/kg administered ip 5 after the test compound).; type: functional; outline: as §1
[14] = Rattus norvegicus, ip, 1 h, read-out: ED50
[15] = Rattus norvegicus, ip, 5 h, read-out: ED50
[16] = Rattus norvegicus, ip, 24 h, read-out: ED50

Compound	IC50 [1] [µM]	ED50 [3] [mg/kg]	ED50 [4, 14] [mg/kg]	ED50 [5] [mg/kg]	also measured
Cl.O=C(O)CCCN1CCC2C(C1)c1cc(F)ccc1N2c1ccc(F)cc1 (configuration not stated)	0.14	–	–	–	ED50 [2]: 0.36 mg/kg
O=C1CNC(=O)N1CCCN1CCC2c3cc(F)ccc3N(c3ccc(F)cc3)C2C1 (configuration not stated)	0.014	> 0.32	0.11	0.05	–
Fc1ccc(N2c3ccc(F)cc3[C@@H]3CNCC[C@H]32)cc1	3.2	–	–	–	–
Cl.O=C1CNC(=O)N1CCCCCCN1CCc2c(n(-c3ccc(F)cc3)c3ccc(F)cc23)C1	0.0058	> 10	1	0.75	–
I.O=C(CCCN1CC[C@H]2[C@H](C1)c1cc(F)ccc1N2c1ccc(F)cc1)N(c1ccccc1)C1CCCCC1	–	< 32	> 32	1	IC50 [6]: Insoluble
Cl.OC(CCCN1CCC(N(c2ccc(F)cc2)c2ccc(F)cc2)CC1)c1ccc(F)cc1 (configuration not stated)	1	–	–	–	–
O[C@H](CCCN1CC[C@@H]2[C@@H](C1)c1cc(F)ccc1N2c1ccc(F)cc1)c1ccc(F)cc1 (stereo in doubt; 2c)	0.022	–	–	–	ED50 [7]: 0.02 mg/kg; ED50 [8]: 0.02 mg/kg; ED50 [4]: 0.05 mg/kg
O=C(NCCN1CC[C@H]2[C@H](C1)c1cc(F)ccc1N2c1ccc(F)cc1)C(CO)c1ccccc1 (some centres not stated)	0.035	32	2.8	0.89	Pupil size [9]: 0.23 mm
OC1(c2ccc(Cl)c(C(F)(F)F)c2)CCN(CCCC(c2ccc(F)cc2)c2ccc(F)cc2)CC1 [PENFLURIDOL]	0.062	–	~32	–	ED50 [7, 15]: 2.4 mg/kg; ED50 [8, 16]: 3.9 mg/kg
CC(=O)NCCCCN1CCC2C(C1)c1cc(F)ccc1N2c1ccc(F)cc1.Cl (configuration not stated)	0.013	–	–	–	ED50 [2]: 0.006 mg/kg
Cl.Fc1ccc(N(c2ccc(F)cc2)C2CCNCC2)cc1	> 1	–	–	–	–
CN1CCC2C(C1)c1cc(F)ccc1N2c1ccc(F)cc1.Cl (configuration not stated)	0.0075	–	–	–	ED50 [2]: 0.3 mg/kg
Fc1ccc(-n2c3c(c4cc(F)ccc42)CNCC3)cc1	0.35	–	> 10	–	–
O=C(CCCN1CCC(O)(c2ccc(Cl)cc2)CC1)c1ccc(F)cc1 [HALOPERIDOL]	–	–	0.66	–	ED50 [7, 15]: 0.75 mg/kg; ED50 [8, 16]: > 10 mg/kg
O[C@H](CCCN1CC[C@H]2[C@H](C1)c1cc(F)ccc1N2c1ccc(F)cc1)c1ccc(F)cc1 (stereo in doubt; 2a)	0.025	–	–	–	ED50 [7]: 0.05 mg/kg; ED50 [8]: 0.02 mg/kg; ED50 [4]: 0.21 mg/kg
CN1[C@@H]2CC[C@H]1C[C@@H](OC(=O)C(CO)c1ccccc1)C2.O=S(=O)(O)O (some centres not stated) [ATROPINE SULFATE]	–	–	–	–	Pupil size [10]: 1.98 mm
O=C(CCCN1CC[C@H]2[C@H](C1)c1cc(F)ccc1N2c1ccc(F)cc1)NC1CCCCC1	0.012	0.57	0.45	0.14	Pupil size [9]: 0.23 mm
Cl.O=C(O)CCCN1CCc2c(c3cc(F)ccc3n2-c2ccc(F)cc2)C1	> 0.32	–	–	–	–
Cl.O=C1CNC(=O)N1CCCCN1CC[C@@H]2c3cc(F)ccc3N(c3ccc(F)cc3)[C@H]2C1	0.012	0.18	0.057	0.018	–
Cl.O=C(CCCN1CCC(N(c2ccc(F)cc2)c2ccc(F)cc2)CC1)c1ccc(F)cc1	0.068	> 32	> 32	–	–

Compound	IC50 [1] [µM]	ED50 [3] [mg/kg]	ED50 [4, 14] [mg/kg]	ED50 [5] [mg/kg]	also measured
Cl.O=C1CNC(=O)N1CCCCCCN1CC[C@@H]2c3cc(F)ccc3N(c3ccc(F)cc3)[C@H]2C1	0.014	0.07	0.13	0.02	–
OC(CCCN1CCc2c(c3cc(F)ccc3n2-c2ccc(F)cc2)C1)c1ccc(F)cc1 (configuration not stated) [FLUTROLINE]	0.012	–	1	–	ED50 [7, 15]: 0.15 mg/kg; ED50 [8, 16]: 2.2 mg/kg
CNCCCN1c2ccccc2CCc2ccccc21.Cl [DESIPRAMINE HYDROCHLORIDE]	–	–	–	–	Pupil size [11]: 0.66 mm
Cl.O=C(NCCCCCCN1CCc2c(c3cc(F)ccc3n2-c2ccc(F)cc2)C1)c1ccccc1	0.0085	–	–	–	ED50 [2]: > 10 mg/kg
O[C@H](CCCN1CC[C@H]2[C@H](C1)c1cc(F)ccc1N2c1ccc(F)cc1)c1ccc(F)cc1 (stereo in doubt; 2b)	0.35	–	–	–	ED50 [7]: 5.7 mg/kg; ED50 [8]: >10 mg/kg; ED50 [4]: >10 mg/kg
Fc1ccc(N2c3ccc(F)cc3[C@H]3CN(CCn4c5ccccc5c5ccccc54)CC[C@@H]32)cc1	–	–	> 32	> 32	IC50 [6]: Insoluble
Cl.O[C@H](CCCN1CCC2C(C1)c1cc(F)ccc1N2c1ccc(F)cc1)c1ccc(F)cc1 (some centres not stated)	0.025	0.02	0.21	0.05	–
Cl.O=C(NCCCCCCN1CCC2C(C1)c1cc(F)ccc1N2c1ccc(F)cc1)c1ccccc1 (configuration not stated)	0.013	–	–	–	ED50 [2]: 0.1 mg/kg
Cl.O=C(Nc1ccccc1)OCCN1CC[C@H]2[C@H](C1)c1cc(F)ccc1N2c1ccc(F)cc1	0.045	2.3	0.57	0.45	–
Fc1ccc(N2c3ccc(F)cc3[C@H]3CNCC[C@@H]32)cc1	0.0067	–	0.36	–	ED50 [7, 15]: 0.45 mg/kg; ED50 [8, 16]: > 10 mg/kg
Cl.O=C1CNC(=O)N1CCCCCN1CC[C@@H]2c3cc(F)ccc3N(c3ccc(F)cc3)[C@H]2C1	0.006	0.05	0.04	0.02	–
CN1CCc2c(c3cc(F)ccc3n2-c2ccc(F)cc2)C1.Cl	–	–	–	–	ED50 [2]: > 1 mg/kg
Cl.O=C1CNC(=O)N1CCCCCCN1CCC2c3cc(F)ccc3N(c3ccc(F)cc3)C2C1 (configuration not stated)	0.0094	> 0.32	0.18	0.033	–
OC(CCN1CC[C@H]2[C@H](C1)c1cc(F)ccc1N2c1ccc(F)cc1)(c1ccccc1)c1ccccc1	0.22	–	> 10	> 10	–
CN1CCN(C2=Nc3cc(Cl)ccc3Nc3ccccc32)CC1 [CLOZAPINE]	–	–	–	–	Pupil size [12]: 1.13 mm
O=C1CNC(=O)N1CCN1CCC2c3cc(F)ccc3N(c3ccc(F)cc3)C2C1 (configuration not stated)	0.026	> 32	0.57	0.57	–
CC(=O)NCCCCN1CCc2c(c3cc(F)ccc3n2-c2ccc(F)cc2)C1.Cl	0.054	–	–	–	ED50 [2]: > 3.2 mg/kg
Cl.O=C(CCCN1CC[C@H]2[C@H](C1)c1cc(F)ccc1N2c1ccc(F)cc1)Nc1ccccc1	0.019	1.8	0.45	–	Pupil size [9]: 0.28 mm; ED50 [13]: 0.18 mg/kg
O[C@H](CCCN1CC[C@@H]2[C@@H](C1)c1cc(F)ccc1N2c1ccc(F)cc1)c1ccc(F)cc1 (stereo in doubt; 2d)	1.8	–	–	–	ED50 [7]: 18.1 mg/kg; ED50 [8]: >10 mg/kg; ED50 [4]: >10 mg/kg
